procasp3 activ – procaspase-3 (human) activation | AID 463141 | 330,000 compounds, 0.11% hits | activation, % at 8.5 µM | P42574 | recombinant procaspase-3 D3A, Ac-DEVD-pNA absorbance 405 nm;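 active = activation above the mean of all tested compounds plus 3 SD, cut at about 21% in these data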;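 note: 0% = DMSO alone and 100% = DMSO wells spiked with extra 5 µM PC-3 D3A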
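Test system: Procaspase-3 D3A mutant, all three cleavage aspartates alanine | Dosing: Single dose, 8.5 µM nominal compound, 0.8% DMSO | Schedule: 1 h preincubation, 2 h reaction | Technique: 405 nm absorbance of p-nitroaniline, reads at 0 and 120 min | Repeats: One well per compound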
TPT1 inhibitor – C. albicans TPT1 enzyme inhibition; recombinant caTPT1, FP RNA substrate dephosphorylation; inhibition, % at 5 µM; 300,000 compounds, 0.81% hits;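 active = inhibition above the mean of all tested compounds plus 3 SD, set per screening campaign, cut at about 24% in these data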;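 note: plate controls were DMSO alone for no effect and ferristatin control at 100 nM for full effect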
IDE act – boosts human insulin-degrading enzyme activity in HEK cells; P14735; FAbeta-B cleavage, fluorescence polarization; 0% vehicle, 100% cell-free pure enzyme wells; activation, % at 5.96 µM; 340,000 compounds, 0.073% hits; AID 493087;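 active = activation above the mean of all tested compounds plus 3 SD, set per screening campaign, cut at about 17% in these data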
procasp7 counter – activates human procaspase-7, counter-screen for procaspase-3 activators; recombinant procaspase-7, Ac-DEVD-pNA absorbance 405 nm; D23A/D198A/D206A triple mutant, cannot self-cleave; scale: DMSO 0, 5 µM enzyme 100; activation, % at 8.5 µM; 330,000 compounds, 0.093% hits;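 active = percent activation above the screen-wide mean plus 3 SD, cut at about 25% in these data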
Target sequence (P55210 whole entry D23A/D198A/D206A): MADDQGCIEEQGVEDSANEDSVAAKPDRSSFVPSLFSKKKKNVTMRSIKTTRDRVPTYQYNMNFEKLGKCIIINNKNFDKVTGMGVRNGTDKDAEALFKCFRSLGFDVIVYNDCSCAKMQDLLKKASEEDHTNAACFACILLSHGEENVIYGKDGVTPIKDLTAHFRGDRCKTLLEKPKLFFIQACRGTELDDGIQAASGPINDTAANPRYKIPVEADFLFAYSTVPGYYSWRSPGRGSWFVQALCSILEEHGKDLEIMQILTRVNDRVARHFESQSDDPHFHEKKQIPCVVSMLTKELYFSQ
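System: Procaspase-7 triple mutant (PC-7 D3A); measure: % activation from two-timepoint absorbance difference, scaled to controls; times: 1 h compound preincubation, 2 h substrate cleavage, 25 °C; also added: Ac-DEVD-pNA substrate, 400 µM as added; measured by: Epi-absorbance of released pNA at 405 nm, two timepoints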
IDE inh – inhibitors of human insulin-degrading enzyme in cells; inhibition, % at 5.59 µM; 320,000 compounds, 0.41% hits; HEK cells, FAbetaB cleavage, fluorescence polarization;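 active = percent inhibition above the average of all tested compounds plus 3 SD, set per screening campaign, cut at about 16% in these data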;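 note: IDE supplied by intact live HEK cells; FP after avidin binding of uncleaved biotin substrate so inhibition keeps polarization high; 0% = DMSO wells and 100% = 60 µM reference IDE inhibitor Ii1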
PC3 dual counter – activates human procaspase-3, dual activator counter-screen. shares compounds with procasp7 counter. recombinant PC-3 D3A, Ac-DEVD-pNA absorbance 405 nm; aspartates 9, 28, 175 changed to alanine; 100% = enzyme control. activation, % at 8.5 µM. 290 tested, under 10 active. AID 493114;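 active = mean percent activation across triplicates above a set limit taken from the earlier primary procaspase-3 screen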;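 note: 0% = DMSO wells and 100% = DMSO wells with 5 µM added PC-3 D3A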
PC7 dual conf – confirmation of dual procaspase activators: human procaspase-7 activation; shares compounds with procasp7 counter; AID 493115; 290 tested, under 10 active; recombinant procaspase-7, Ac-DEVD-pNA absorbance 405 nm; D23A/D198A/D206A mutant that cannot self-cleave; activation, % at 8.5 µM;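 active = mean activation above a set limit carried over from the earlier primary screen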;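 note: 0% = DMSO only and 100% = DMSO with added 5 µM PC-7 enzyme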
Active calls of the source: *; . = no result given. This is a sample that favours compounds with a hit; in the whole collection about 1.2% have one here.

SMILES	procasp3 activ	TPT1 inhibitor	IDE act	procasp7 counter	IDE inh	PC3 dual counter	PC7 dual conf
COC(=O)C1=C(C)NC(C)=C(C(=O)OC)C1c1ccc(OC(=O)c2oc3ccccc3c2C)c(OC)c1	35*	-5	0	81*	0	4	5
COc1nc(N)c(S(=O)(=O)c2ccccc2C)cc1C#N	11	11	-3	13	-2	.	.
Cc1ccc(-c2cc(-c3ccc(F)cc3)nc(N)c2C#N)o1	42*	7	0	50*	-6	-29	-34
O=C(CCNC(=O)C1CCN(S(=O)(=O)c2ccc(F)cc2)CC1)NC1CC1	1	-8	-5	-4	-4	.	.
COc1ccc(-c2noc(CCC(=O)N3CCN(c4ccccc4F)CC3)n2)cc1	10	.	-9	4	.	.	.
O=C(Cn1c2ccccc2c(=O)c2ccccc21)Nc1cccc(F)c1	50*	3	1	93*	2	-28	-38
CC(C)=CCc1cc([C@@H]2COc3c(ccc4c3C=CC(C)(C)O4)C2)c(O)cc1O	1	0	4	-3	5	.	.
O=c1cc(-c2ccc(O)cc2)oc2ccc3ccccc3c12	22*	.	4	29*	1	4	2
O=c1[nH]c(N/N=C/c2ccc(O)cc2)nc2ccccc12	27*	1	-2	34*	2	-2	-1
C#CCOCCOCCOCCNc1nc(N2CCN(C(=O)CCCCCCCCCCNC(=O)[C@@H](CCSC)n3cc(CCO)nn3)CC2)nc(N2CCN(C(=O)CCCCCCCCCCNC(=O)[C@H]([C@@H](C)CC)n3cc(CCCCCN)nn3)CC2)n1	-9	0	.	-3	-7	.	.
O=C1/C(=C\c2cccc(O)c2O)SC(=S)N1Cc1ccccc1	-20	5	-28	-33	9	.	.
O=C(CC(=O)Nc1cccc(F)c1)Nc1cccc(F)c1	-5	-2	3	5	5	.	.
COc1ccc(OCCN2C(=O)c3cccc(N)c3C2=O)cc1	-9	0	2	-13	1	.	.
CCOC(=O)/C(C#N)=C/Nc1cc(OC)ccc1OC	95*	-1	0	87*	5	9	6
COc1ccc(-n2c(N)c(C(=O)NCc3ccco3)c3nc4ccccc4nc32)cc1	-5	8	4	44*	0	-30	-37
COc1ccc(-n2c(N)c(C(=O)NCc3ccco3)c3nc4ccccc4nc32)cc1OC	12	-2	2	32*	0	-29	-35
CCc1ccc(C2=NN(c3ccc(S(N)(=O)=O)cc3)C(c3ccc(F)cc3)C2)cc1 (stereo not drawn)	59*	8	7	27*	-3	-31	-36
NS(=O)(=O)c1ccc(N2N=C(c3ccccc3)CC2c2ccccc2Cl)cc1 (stereo not drawn)	47*	.	4	80*	.	-28	-35
O=C(CCCN1C(=O)/C(=C/c2cccs2)SC1=S)Nc1cccc(C(=O)O)c1	-6	4	5	-3	7	.	.
CC1(C(=O)Nc2cccc(-n3cnnn3)c2)Cc2ccccc2C(=O)O1 (stereo not drawn)	6	.	0	-3	2	.	.
CCOc1ccc(N=CC2=C(O)CC(c3ccco3)CC2=O)cc1 (stereo not drawn)	38*	1	1	54*	-3	19	13
C=CC[C@@H](CC(=O)N(CCO)Cc1ccccc1)C(=O)N[C@H](C)COC(=O)[C@@H](CC=C)Cc1ccc(F)cc1	0	.	4	27*	5	2	1
O=C(Nc1cccnc1)c1sc(Nc2ccccc2)nc1-c1ccccc1	10	-3	-4	29*	5	6	1
COc1ccc(NC(=O)c2sc3nc(C)cc(C)c3c2N)cc1	-45	-1	1	-24	8	.	.
COCCNC(=O)c1c(N)n(CCCn2ccnc2)c2nc3ccccc3nc12	-2	-2	-2	-5	3	.	.
SMILES	procasp3 activ	TPT1 inhibitor	IDE act	procasp7 counter	IDE inh	PC3 dual counter	PC7 dual conf
COc1cccc2cc(-c3nc(-c4cccs4)cs3)c(=O)oc12	17	1	0	65*	4	13	4
CC(C)Cn1c(C23CC4CC(CC(C4)C2)C3)n[nH]c1=S	-27	-2	-4	-34	6	.	.
COc1ccc2nc3cc(Cl)ccc3c(Nc3cc(C(C)C)c(O)cc3C)c2c1	-18	3	-2	26*	-2	-18	-23
Cc1[nH]nc2c1C(CC(C)C)C(C#N)=C(N)O2 (stereo not drawn)	2	-3	.	-1	2	.	.
Cc1ccc(NC(=O)CCCN2C(=O)/C(=C/C=C/c3ccccc3)SC2=S)cc1	-14	18	1	-24	-4	.	.
CN1CCc2c(sc(NC(=O)c3ccco3)c2C(N)=O)C1	-3	10	6	-13	0	.	.

Screens: PubChem BioAssay, The Scripps Research Institute Molecular Screening Center
